Published values gathered from unrelated publications.
Protocols differ between the studies behind these lines.
Target: Macrophage-stimulating protein receptor (MST1R, Homo sapiens, UniProt Q04912)

SMILES | read-out | mode | method | tested at | endpoint | result
O=C(Nc1ccc(Oc2ccc(F)cc2)cc1)N1CCc2ncccc2[C@H]1c1ccc(F)cc1 | cell-free assay | – | competition with immobilised ligand | 1 µM | remaining binding | 98%
CCCCNc1ncc2c(-c3ccc(F)cc3)nn(C[C@H]3CC[C@H](N)CC3)c2n1 | target engagement in cells | inhibitor | chemoproteomics | 20 mM | inhibition | -12.3%
O=C1CCc2cc(Nc3cc(OC4CCOCC4)c([N+](=O)[O-])cc3Cl)ccc2N1 | cell-free assay | – | competition with immobilised ligand | 1 µM | remaining binding | 100%
CCCS(=O)(=O)Nc1ccc(F)c(C(=O)c2c[nH]c3ncc(-c4ccc(Cl)cc4)cc23)c1F | enzyme activity | inhibitor | – | 1 µM | inhibition | < 10%
CNC(=O)c1cc2c(Oc3ccc(NC(=O)C4(C(=O)Nc5ccc(F)cc5)CC4)cc3)ccnc2cc1OC | enzyme activity | inhibitor | radiometric | 1 µM | inhibition | 90%
Cc1ccc(Nc2nccc(N(C)c3ccc4c(C)n(C)nc4c3)n2)cc1S(N)(=O)=O | cell-free assay | – | – | 0.3 µM | inhibition | -3%
O=C1NC(=O)c2cc(Nc3ccc(F)cc3)c(Nc3ccc(F)cc3)cc21 | cell-free assay | – | – | 0.5 µM | remaining signal | 100%
CC(C)(C)c1nc(-c2cccc(NS(=O)(=O)c3c(F)cccc3F)c2F)c(-c2ccnc(N)n2)s1 | enzyme activity | inhibitor | radiometric | 1 µM | remaining activity | 104%
Cc1ccc(C(=O)Nc2ccc(CN3CCN(C)CC3)c(C(F)(F)F)c2)cc1C#Cc1cnc2cccnn12 | cell-free assay | – | – | 23.5 nM | remaining signal | 100%
COc1cc(-c2cn(C3CCc4ccccc4N(CC(F)(F)F)C3=O)nn2)ccc1-n1ccc(C)n1 (stereo not shown) | cell-free assay | – | competition with immobilised ligand | 1 µM | remaining binding | 96%
c1ccc(CNc2nc(N3CCOc4ccccc43)nc3c2CCCC3)cc1 | target engagement in cells | inhibitor | chemoproteomics | 20 mM | inhibition | -10.5%
Cc1cc(NC(=O)c2cccc3cc(-c4cccc5[nH]nc(N)c45)ccc23)ccc1F | enzyme activity | inhibitor | – | 0.1 µM | activity vs control | 110%
CC(=O)c1c(NS(C)(=O)=O)c2cc(-c3ccc(Cl)cc3)c(-c3ccc(Cl)cc3Cl)nc2n(C)c1=O | cell-free assay | – | competition with immobilised ligand | 1 µM | remaining binding | 88%
Clc1ccc(Nc2nnc(Cc3ccncc3)c3ccccc23)cc1 | cell-free assay | – | – | 0.5 µM | remaining signal | 91.6%
Cc1[nH]c(/C=C2\C(=O)Nc3ccc(F)cc32)c(C)c1C(=O)N[C@H]1CCN(C(=O)N(C)C)C1 | enzyme activity | inhibitor | – | 0.1 µM | remaining activity | 93%
Cc1cc(-n2nc(Cc3cc(F)cc(C(F)(F)F)c3)nc2C)ccc1C(N)=O | cell-free assay | – | competition with immobilised ligand | 1 µM | remaining binding | 100%
COc1cc(Cl)c(C(=O)N[C@@H](CN[C@H]2CC[C@@H](N)CC2)Cc2ccc(C#N)cc2)cc1-c1ccc(CN[C@H](C)c2ccc(C)cc2)o1 | enzyme activity | inhibitor | – | 1 µM | remaining activity | 92%
CNC(=O)c1cc(Oc2ccc(NC(=O)Nc3ccc(Cl)c(C(F)(F)F)c3)cc2)ccn1 | cell-free assay | – | – | 10 µM | inhibition | -5%
O=C1Nc2ccc(Cl)cc2C1=Cc1cc(Cl)c(O)c(Cl)c1 | cell-free assay | – | – | 0.5 µM | remaining signal | 94.8%
Cc1noc([C@H]2C[C@@H](c3ccc(C(F)(F)F)cc3)CN(C(=O)N3CCS(=O)(=O)C3)C2)n1 | cell-free assay | – | competition with immobilised ligand | 1 µM | remaining binding | 100%
CCN(CC)CCNC(=O)c1c(C)[nH]c(/C=C2\C(=O)Nc3ccc(F)cc32)c1C | cell-free assay | – | – | 0.3 µM | inhibition | -3%
O=C(N1CCS(=O)(=O)CC1)N1C[C@H](c2ccc(OC(F)(F)F)cc2)C[C@H](c2nc(C3CC3)no2)C1 | cell-free assay | – | competition with immobilised ligand | 1 µM | remaining binding | 100%
C=CC(=O)Nc1cc(Nc2nccc(Nc3cc(Cl)c(F)cc3C(C)(C)O)n2)c(OC)cc1N1CC[C@@H](N(C)C)C1 | enzyme activity | inhibitor | – | 1 µM | inhibition | 8%
CC(C)(O)[C@H]1CC[C@H](Nc2ccc3ncc(-c4cccc(C(F)(F)F)c4)n3n2)CC1 | enzyme activity | inhibitor | – | 1 µM | remaining activity | 101%
O=C(NS(=O)(=O)c1ccc(NCC2CCOCC2)c([N+](=O)[O-])c1)c1ccc(N2CCN(Cc3ccc(C(F)(F)F)cc3-c3ccc(Cl)cc3)CC2)cc1Oc1cnc2[nH]ccc2c1 | cell-free assay | – | competition with immobilised ligand | 1 µM | remaining binding | 96%
CCN(CC)CCNC(=O)c1c(C)[nH]c(/C=C2\C(=O)Nc3ccc(F)cc32)c1C | enzyme activity | inhibitor | – | 1 µM | remaining activity | 138%
COc1cc2ncnc(Nc3ccc(Oc4ccccc4)cc3C)c2cc1OC | enzyme activity | inhibitor | – | 1 µM | inhibition | -3%
O=C(Nc1cnn(-c2csc(C(=O)NC3COC3)c2)c1)Nc1c(F)cccc1Cl | enzyme activity | inhibitor | – | 5 µM | remaining activity | 100%
